Published values gathered from unrelated publications.
Lines come from different studies, so protocols differ. ≈ marks a conversion by molar mass, not a printed value.

With C=C[C@]1(C)C[C@@H](OC(=O)CS[C@@H]2C[C@H]3CC[C@@H](C2)N3C)[C@]2(C)[C@H](C)CC[C@]3(CCC(=O)[C@H]32)[C@@H](C)[C@@H]1O the MIC50 was over 128 µg/mL (Enterococcus faecalis; microbial growth; clinical isolate).
The inhibition of CCC(=CCc1c(O)cc2c(c1O)C(=O)CC(c1ccc(O)cc1)O2)CC (stereo in doubt) is reported as 2.57% (HeLa; cell growth or viability, MTT; 1.563 µM, 48 h).
CNC(=S)NN=Cc1ccc(F)cc1 has an IC50 of 346 µM (Leishmania major; parasite growth, MTT; 72 h, promastigote).
The MIC of CN[C@H](CC(C)C)C(=O)N[C@H]1C(=O)N[C@@H](CC(N)=O)C(=O)N[C@H]2C(=O)N[C@H]3C(=O)N[C@H](C(=O)N[C@H](C(=O)O)c4cc(O)cc(O)c4-c4cc3ccc4O)[C@H](O)c3ccc(c(Cl)c3)Oc3cc2cc(c3O[C@@H]2O[C@H](CO)[C@@H](O)[C@H](O)[C@H]2O[C@H]2C[C@](C)(N)[C@H](O)[C@H](C)O2)Oc2ccc(cc2Cl)[C@H]1O is reported as 2 µg/mL (≈ 1.38 µM) (Enterococcus faecalis; microbial growth, agar dilution; ATCC29212).
The EC50 of CCOc1cccc(C(=O)CC(SCc2cccc(Br)c2)C(=O)O)c1 (stereo not shown) is reported as 98 µM (U2OS; cell growth or viability, MTT; 48 h).
CC(=O)NC[C@H]1CN(c2ccc(N3CCOCC3)c(F)c2)C(=O)O1 has an MIC50 of 0.5 µg/mL (≈ 1.48 µM) (Enterococcus faecalis; microbial growth, broth dilution; clinical isolate).
COc1ccc(Nc2cnnc3cc(-c4ccc(N5CCN(C)CC5)cc4)ccc23)nc1 gave an EC50 of 6 µM (Leishmania major; parasite growth; intracellular, amastigote).
CCC(=CCc1c(O)cc2c(c1O)C(=O)C[C@@H](c1ccccc1O)O2)CC has an inhibition of -0.655% (HeLa; cell growth or viability, MTT; 3.75 µM, 48 h).
For CN1CCN(c2ncc(-c3ccc4nncc(Nc5ncccn5)c4c3)cn2)CC1, the EC50 was over 25 µM (Leishmania major; parasite growth; intracellular, amastigote).
For CNC(=S)NN=Cc1ccc(O)c(OC)c1, the IC50 was 38.3 µM (Leishmania major; parasite growth, MTT; 72 h, promastigote).
